According to ChEMBL document CHEMBL4052636, “Design, synthesis and biological evaluation of some novel sulfonamide derivatives as apoptosis inducers” (Eur J Med Chem, 2017):

Tests used:
[1] = test system: Caco-2; experiment: Cytotoxicity against human Caco2 cells assessed as surviving fraction at 1 uM after 24 hrs by MTT assay relative to control; type: functional
Method in brief: (§1)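 Caco-2 cells were kept as monolayers in RPMI-1640 with 10% FBS, 100 U/mL penicillin and streptomycin, at 37 C in humidified 5% CO2. Cells were treated for 24 h at concentrations spanning […], and viability was read by the colorimetric MTT (Mosmann) method. Percent relative viability and IC50 were fitted in Prism.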

[2] = test system: Caco-2; experiment: Cytotoxicity against human Caco2 cells assessed as cell viability after 24 hrs by MTT assay; type: functional, cell-based; details: Caco-2, 24 h; method in brief: as §1
[3] = test system: Caco-2; experiment: Cytotoxicity against human Caco2 cells assessed as surviving fraction at 50 uM after 24 hrs by MTT assay relative to control; type: functional; method in brief: as §1
[4] = test system: Caco-2; experiment: Cytotoxicity against human Caco2 cells assessed as surviving fraction at 10 uM after 24 hrs by MTT assay relative to control; type: functional; method in brief: as §1
[5] = test system: Caco-2; experiment: Cytotoxicity against human Caco2 cells assessed as surviving fraction at 25 uM after 24 hrs by MTT assay relative to control; type: functional; method in brief: as §1
[6] = test system: Caco-2; experiment: Cytotoxicity against human Caco2 cells assessed as surviving fraction at 100 uM after 24 hrs by MTT assay relative to control; type: functional; method in brief: as §1
[7] = test system: Caco-2; experiment: Induction of apoptosis in human Caco2 cells assessed as Fas-ligand concentration at 0.6 uM after 24 hrs by FASL-based ELISA (reference value: 20.5 pg/ml); type: functional
[8] = test system: Caco-2; experiment: Induction of apoptosis in human Caco2 cells assessed as Fas-ligand concentration at 0.15 uM after 24 hrs by FASL-based ELISA (reference value: 20.5 pg/ml); type: functional
[9] = test system: Caco-2; experiment: Induction of apoptosis in human Caco2 cells assessed as caspase-3 concentration at 0.15 uM after 24 hrs by colorimetric analysis (reference value: 0.193 nmol/ml); type: functional
[10] = test system: Caco-2; experiment: Induction of apoptosis in human Caco2 cells assessed as caspase-3 concentration at 0.3 uM after 24 hrs by colorimetric analysis (reference value: 0.193 nmol/ml); type: functional
[11] = test system: Caco-2; experiment: Induction of apoptosis in human Caco2 cells assessed as caspase-3 concentration at 0.6 uM after 24 hrs by colorimetric analysis (reference value: 0.193 nmol/ml); type: functional
[12] = test system: Caco-2; experiment: Induction of apoptosis in human Caco2 cells assessed as Fas-ligand concentration at 0.3 uM after 24 hrs by FASL-based ELISA (reference value: 20.5 pg/ml); type: functional
[13] = test system: Caco-2; experiment: Induction of apoptosis in human Caco2 cells assessed as Fas-ligand concentration at 100 uM after 24 hrs by FASL-based ELISA (reference value: 20.5 pg/ml); type: functional
[14] = test system: Caco-2; experiment: Induction of apoptosis in human Caco2 cells assessed as caspase-3 concentration at 31 uM after 24 hrs by colorimetric analysis (reference value: 0.193 nmol/ml); type: functional
[15] = test system: Caco-2; experiment: Induction of apoptosis in human Caco2 cells assessed as Fas-ligand concentration at 31.5 uM after 24 hrs by FASL-based ELISA (reference value: 20.5 pg/ml); type: functional
[16] = test system: Caco-2; experiment: Induction of apoptosis in human Caco2 cells assessed as caspase-3 concentration at 62.3 uM after 24 hrs by colorimetric analysis (reference value: 0.193 nmol/ml); type: functional
[17] = test system: Caco-2; experiment: Induction of apoptosis in human Caco2 cells assessed as Fas-ligand concentration at 63.5 uM after 24 hrs by FASL-based ELISA (reference value: 20.5 pg/ml); type: functional
[18] = test system: Caco-2; experiment: Induction of apoptosis in human Caco2 cells assessed as caspase-3 concentration at 100 uM after 24 hrs by colorimetric analysis (reference value: 0.193 nmol/ml); type: functional
[19] = test system: Caco-2; experiment: Induction of apoptosis in human Caco2 cells assessed as caspase-3 concentration at 15 uM after 24 hrs by colorimetric analysis (reference value: 0.193 nmol/ml); type: functional
[20] = test system: Caco-2; experiment: Induction of apoptosis in human Caco2 cells assessed as Fas-ligand concentration at 15 uM after 24 hrs by FASL-based ELISA (reference value: 20.5 pg/ml); type: functional
Method in brief: (§2)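 Caco-2 cells were grown in RPMI-1640 with 10% FBS, penicillin and streptomycin at 37 C under 5% CO2. Cells were exposed to the test agent for 24 h. Fas-ligand in the cells was then measured with a colorimetric human FASL ELISA kit and reported as pg/mL against an untreated control.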

[21] = test system: Caco-2; experiment: Induction of apoptosis in human Caco2 cells assessed as Fas-ligand concentration at 31 uM after 24 hrs by FASL-based ELISA (reference value: 20.5 pg/ml); type: functional; method in brief: as §2
[22] = test system: Caco-2; experiment: Induction of apoptosis in human Caco2 cells assessed as Fas-ligand concentration at 62 uM after 24 hrs by FASL-based ELISA (reference value: 20.5 pg/ml); type: functional; method in brief: as §2
[23] = test system: Caco-2; experiment: Induction of apoptosis in human Caco2 cells assessed as caspase-3 concentration at 62 uM after 24 hrs by colorimetric analysis (reference value: 0.193 nmol/ml); type: functional

COc1ccc(-c2onc3nc(Nc4ccc(S(N)(=O)=O)cc4)sc23)cc1
Ratio [1]: 0.412 | IC50 [2]: 0.559 µM | Ratio [3]: 0.229 | Ratio [4]: 0.401 | Ratio [5]: 0.317 | Ratio [6]: 0.228

NS(=O)(=O)c1ccc(NC2=NC(=O)/C(=C/c3ccccc3)S2)cc1
Ratio [1]: 0.348 | IC50 [2]: 0.334 µM | Activity [7]: 706.12 pg/mL | Ratio [3]: 0.422 | Activity [8]: 445.2 pg/mL | Activity [9]: 0.43 nmol/mL | Activity [10]: 0.38 nmol/mL | Ratio [4]: 0.182 | Ratio [5]: 0.133 | Activity [11]: 0.37 nmol/mL | Activity [12]: 775.2 pg/mL | Ratio [6]: 0.068

NS(=O)(=O)c1ccc(Nc2nc3nc(=O)[nH]c(-c4ccc(Cl)cc4)c3s2)cc1
Ratio [1]: 0.519 | IC50 [2]: 12.7 µM | Ratio [3]: 0.156 | Ratio [4]: 0.603 | Ratio [5]: 0.112 | Ratio [6]: 0.073

COc1ccc(-c2[nH]c(=S)nc3nc(Nc4ccc(S(N)(=O)=O)cc4)sc23)cc1
Ratio [1]: 0.444 | IC50 [2]: 0.667 µM | Ratio [3]: 0.186 | Ratio [4]: 0.344 | Ratio [5]: 0.299 | Ratio [6]: 0.169

NS(=O)(=O)c1ccc(NC2=NC(=O)/C(=C/c3ccc(Cl)cc3)S2)cc1
Ratio [1]: 0.285 | IC50 [2]: 0.667 µM | Ratio [3]: 0.086 | Ratio [4]: 0.314 | Ratio [5]: 0.113 | Ratio [6]: 0.153

NS(=O)(=O)c1ccc(Nc2nc3noc(-c4ccccc4)c3s2)cc1
Ratio [1]: 0.442 | IC50 [2]: 0.669 µM | Ratio [3]: 0.295 | Ratio [4]: 0.335 | Ratio [5]: 0.304 | Ratio [6]: 0.456

COc1ccc(-c2[nH]c(=O)nc3nc(Nc4ccc(S(N)(=O)=O)cc4)sc23)cc1
Ratio [1]: 0.477 | IC50 [2]: 0.667 µM | Ratio [3]: 0.257 | Ratio [4]: 0.362 | Ratio [5]: 0.473 | Ratio [6]: 0.167

COc1ccc(/C=C2\SC(Nc3ccc(S(N)(=O)=O)cc3)=NC2=O)cc1
Ratio [1]: 0.281 | IC50 [2]: 1.33 µM | Ratio [3]: 0.416 | Ratio [4]: 0.179 | Ratio [5]: 0.466 | Ratio [6]: 0.485

NS(=O)(=O)c1ccc(Nc2nc3noc(-c4ccc(Cl)cc4)c3s2)cc1
Ratio [1]: 0.319 | IC50 [2]: 0.333 µM | Activity [7]: 312.2 pg/mL | Ratio [3]: 0.202 | Activity [8]: 111.3 pg/mL | Activity [9]: 0.366 nmol/mL | Activity [10]: 0.409 nmol/mL | Ratio [4]: 0.248 | Ratio [5]: 0.219 | Activity [11]: 0.407 nmol/mL | Activity [12]: 147.5 pg/mL | Ratio [6]: 0.197

NS(=O)(=O)c1ccc(Nc2nc3nc(=S)[nH]c(-c4ccccc4)c3s2)cc1
Ratio [1]: 0.304 | IC50 [2]: 0.333 µM | Activity [7]: 307.5 pg/mL | Ratio [3]: 0.223 | Activity [8]: 115.5 pg/mL | Activity [9]: 0.35 nmol/mL | Activity [10]: 0.34 nmol/mL | Ratio [4]: 0.223 | Ratio [5]: 0.234 | Activity [11]: 0.364 nmol/mL | Activity [12]: 165.7 pg/mL | Ratio [6]: 0.135

NS(=O)(=O)c1ccc(Nc2nc3nc(=S)[nH]c(-c4ccc(Cl)cc4)c3s2)cc1
Ratio [1]: 0.433 | IC50 [2]: 0.333 µM | Activity [7]: 641.8 pg/mL | Ratio [3]: 0.339 | Activity [8]: 312.4 pg/mL | Activity [9]: 0.404 nmol/mL | Activity [10]: 0.366 nmol/mL | Ratio [4]: 0.456 | Ratio [5]: 0.338 | Activity [11]: 0.37 nmol/mL | Activity [12]: 309.4 pg/mL | Ratio [6]: 0.276

NS(=O)(=O)c1ccc(Nc2nc3nc(=O)[nH]c(-c4ccccc4)c3s2)cc1
Ratio [1]: 0.371 | IC50 [2]: 0.334 µM | Ratio [3]: 0.229 | Ratio [4]: 0.237 | Ratio [5]: 0.285 | Ratio [6]: 0.227

COc1cccc2c1C(=O)c1c(O)c3c(c(O)c1C2=O)C[C@@](O)(C(=O)CO)C[C@@H]3O[C@H]1C[C@H](N)[C@H](O)[C@H](C)O1 [DOXORUBICIN]
Activity [13]: 95.8 pg/mL | Ratio [1]: 0.814 | IC50 [2]: 63.3 µM | Ratio [3]: 0.552 | Activity [14]: 0.251 nmol/mL | Ratio [4]: 0.597 | Ratio [5]: 0.663 | Ratio [6]: 0.343 | Activity [15]: 41.65 pg/mL | Activity [16]: 0.26 nmol/mL | Activity [17]: 56.41 pg/mL | Activity [18]: 0.272 nmol/mL

O=c1[nH]cc(F)c(=O)[nH]1 [FLUOROURACIL]
Activity [19]: 0.92 nmol/mL | Ratio [1]: 0.405 | IC50 [2]: 31 µM | Activity [20]: 287.7 pg/mL | Ratio [3]: 0.525 | Activity [14]: 0.8 nmol/mL | Activity [21]: 140.1 pg/mL | Activity [22]: 66.2 pg/mL | Ratio [4]: 0.31 | Ratio [5]: 0.325 | Ratio [6]: 0.254 | Activity [23]: 0.73 nmol/mL
